Rows were chosen to be rich in hits. Some 2.9% of all compounds tested hit in one or more screens of this group.
SIRT5 inh: sirtuin-5 (human) deacylase inhibition; Q9NXA8; Purified SirT5, succinyl-peptide AMC, trypsin-coupled fluorescence; inhibition, % at 15 µM; hit rate 1.1% among 330,000; AID 652115; in the data active means inhibition above about 15%; inconclusive means no clear call, values can overlap the other calls
Target sequence (Q9NXA8 whole entry, looked up): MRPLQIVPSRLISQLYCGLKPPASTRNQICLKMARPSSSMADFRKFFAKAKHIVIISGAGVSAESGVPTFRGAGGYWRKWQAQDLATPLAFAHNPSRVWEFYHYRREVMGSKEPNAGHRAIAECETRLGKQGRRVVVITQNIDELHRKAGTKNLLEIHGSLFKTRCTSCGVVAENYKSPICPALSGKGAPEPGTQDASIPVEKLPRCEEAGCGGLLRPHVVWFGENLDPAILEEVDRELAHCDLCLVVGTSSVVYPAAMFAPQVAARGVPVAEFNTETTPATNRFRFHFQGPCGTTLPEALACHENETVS
ERAP1 HTS inh: blocks human ERAP1 aminopeptidase activity. Q9NZ08. recombinant ERAP1, Leu-AMC fluorescence, 60 min. inhibition, % at 10.7 µM. hit rate 0.15% among 340,000. AID 652197;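 active means mean replicate inhibition of at least 30%, or all replicates individually reaching that 30% level; inactive means mean below 30% and not every replicate reaching it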;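 further: 0% = neutral control wells and 100% = L-leucinethiol positive control wells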
CAL PDZ FP-1: inhibitors of human CAL PDZ peptide binding | Q9HD26 | purified CAL PDZ, TMR-peptide fluorescence polarization, 1 h | inhibition, % at 20 µM | hit rate 0.02% among 330,000 | AID 504414;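 active means highest replicate inhibition of at least 40%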;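 further: plate controls were DMSO neutral control wells for no effect and unlabeled competitor peptide control wells for full effect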
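Material: tagged CAL PDZ domain; buffer or medium: 25 mM sodium phosphate pH 7.4, 150 mM NaCl, TCEP, IgG, Thesit; compound dosing: single point, 20 µM; schedule: 1 h incubation at room temperature before polarization reading; measured by: FP readout, S and P plane fluorescence; read-out basis: percent inhibition from loss of millipolarization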
S100A4 MyoIIA: inhibitors of human S100A4 binding to myosin IIA peptide. AID 652163. P26447. hit rate 0.14% among 360,000. S100A4/TAMRA-MyoIIA peptide fluorescence polarization. inhibition, % at 10.7 µM;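 active means mean inhibition of at least 70% across replicates, with every replicate also reaching that level; inconclusive means mean inhibition reaches 70% but some replicates fall short; inactive means mean inhibition below 70%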
Target sequence (P26447 whole entry, looked up): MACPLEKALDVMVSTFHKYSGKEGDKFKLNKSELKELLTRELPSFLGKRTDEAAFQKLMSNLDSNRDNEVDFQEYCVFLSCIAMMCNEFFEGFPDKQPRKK
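Material: human S100A4 monomer with TAMRA-labelled myosin IIA peptide; buffer or medium: HEPES pH 7.2 with CaCl2, KCl, NaCl, DTT, Triton; compound dosing: one concentration per compound; schedule: 5 min incubation before reading; benchmarks: neutral control DMSO, positive control TFP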
CAL PDZ FP-2: inhibitors of human CAL PDZ peptide binding | purified CAL PDZ, TMR-peptide fluorescence polarization, 1 h | inhibition, % at 24.9 µM | hit rate 0.92% among 300,000;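 active means mean inhibition of at least 30% with at least half of replicates also reaching 30%; inconclusive means no clear call, values can overlap the other calls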;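 further: 0% = DMSO neutral control and 100% = excess unlabeled competitor peptide PRC23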
DENV2 CPE rescue: inhibitors of DENV2 cytopathic effect. CPE inhibition, % at 9.99 µM. AID 651640. DENV2-infected cells, cytopathic effect rescue, plate reader. hit rate 1.7% among 350,000; in the data active means CPE inhibition above about 20%, passing the limit was not always enough; inconclusive means no clear call, values can overlap the other calls; tested in BHK-21 cells;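 further: 0% = median of neutral control wells and 100% = median of positive control wells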
* hit, by the source's call; ? = inconclusive; nt = no result shown; ! = repeats disagree.

SMILES	SIRT5 inh	ERAP1 HTS inh	CAL PDZ FP-1	S100A4 MyoIIA	CAL PDZ FP-2	DENV2 CPE rescue
NC(=O)CC(NC(=O)Cc1ccc(Cl)cc1)c1ccc(NC2CCN(Cc3ccccc3)CC2)c([N+](=O)[O-])c1 (stereo unspecified)	nt	-4	0	1	6	61*
CNC(=O)C1(C)C=CC2(CCCCC2)N1C(=O)OC (stereo unspecified)	nt	nt	-2	0	-6	22*
COCC#Cc1ccc([C@@H]2[C@H]3CN(C(=O)c4cccnc4)CC(=O)N3[C@H]2CO)cc1	2	-2	nt	53	nt	-10
C[C@@H]1CN([C@@H](C)CO)C(=O)c2cc(C3=CCCCC3)cnc2O[C@H]1CN(C)Cc1ccccn1	-1	0	nt	13	nt	4
COc1ccc(NC(=O)Nc2ccc3c(c2)C(=O)N([C@@H](C)CO)C[C@@H](C)[C@@H](CN(C)S(=O)(=O)c2ccccc2)OCCCC[C@@H](C)O3)cc1	13	-2	nt	-2	nt	66*
O=C(NC[C@@H]1CC[C@@H]2[C@@H](CN2C(=O)C2CCOCC2)O1)c1cccnc1	0	0	nt	-14	nt	-3
CN(C)C(=O)C[C@@H]1C[C@@H]2c3cc(NC(=O)Nc4ccccc4F)ccc3O[C@@H]2[C@@H](CO)O1	0	-3	nt	-33	nt	?
Cc1ccc(-c2nc3c(Cl)cc(C(F)(F)F)cn3c2Cc2ccccc2)cc1	15*	5	nt	2	nt	-4
CCOC(=O)N1CCN(C(=O)CN(c2ccccc2OC)S(=O)(=O)c2ccc(C)cc2)CC1	nt	nt	-2	nt	0	nt
O=C(O)c1ccccc1NS(=O)(=O)c1ccc(N/N=C/c2cccc(O)c2O)c([N+](=O)[O-])c1	13	-1	2	-8	0	8
CC(=O)Nc1ccc(C=NNc2ccc(S(=O)(=O)Nc3ccccc3C(=O)O)cc2[N+](=O)[O-])cc1	17*	-21	1	1	-4	4
NCC[C@H]1CC[C@H](NC(=O)c2ccccc2F)[C@@H](CO)O1	8	2	nt	-7	nt	-1
Cc1ccc(S(=O)(=O)N(C)C[C@@H]2OCCCC[C@H](C)Oc3ccc(NS(=O)(=O)c4ccc(Cl)cc4)cc3C(=O)N([C@@H](C)CO)C[C@H]2C)cc1	22*	2	nt	2	nt	1
CCC(=O)NC[C@@H]1[C@@H](c2ccc(C3=CCCC3)cc2)[C@@H](CO)N1CC1CC1	0	-2	nt	2	nt	-6
COc1cc(OC)cc(-c2c(-c3cccs3)c3cc(-c4ccn[nH]4)ccc3n2C)c1	3	-1	-1	-5	-3	33*
CCCN(CC(=O)Nc1cc(C)on1)CC(=O)Nc1ccc(F)c(F)c1F	-2	-2	0	-1	49*	3
COc1ccc(S(=O)(=O)Nc2ccc3c(c2)C(=O)N([C@@H](C)CO)C[C@@H](C)[C@H](CN(C)C(=O)Nc2ccccc2)OCCCC[C@@H](C)O3)cc1	-1	1	nt	103*	nt	-2
CC(C)c1cccc(NC(=O)C[C@H]2CC[C@H]3[C@@H](COc4ccc(NC(=O)NCc5ccccc5)cc4C(=O)N3C)O2)c1	5	0	nt	-6	nt	-12
O=C1CC2c3ccccc3C1C1C(=O)N(Cc3ccccc3)C(=O)C21 (stereo unspecified)	-1	0	-1	-2	35*	5
CC(C)C#Cc1ccc([C@@H]2[C@@H](C#N)N(C(=O)C3CCC3)[C@@H]2CO)cc1	0	-2	nt	-7	nt	-10
C[C@H]1CN([C@@H](C)CO)C(=O)c2cc(-c3ccc(C#N)cc3)cnc2O[C@@H]1CN(C)C(=O)Nc1ccc(C(F)(F)F)cc1	19*	-4	nt	51	nt	3
C[C@H]1CN([C@@H](C)CO)C(=O)c2cc(NC(=O)Nc3ccc(F)cc3)ccc2O[C@@H]1CN(C)S(=O)(=O)c1ccc(Cl)cc1	1	3	nt	-3	nt	-8
COc1ccccc1NC(=O)N1CCCCN2[C@H](CO)[C@@H](c3ccc(C#CC4CC4)cc3)[C@H]2C1	6	4	nt	1	nt	-6
COc1cc(OC)cc(C(=O)NCCOc2ccccc2)c1	nt	nt	-2	nt	-4	nt
CCNC(=O)C[C@H]1CC[C@@H]2[C@@H](COc3ccc(NS(C)(=O)=O)cc3C(=O)N2C)O1	-7	0	nt	6	nt	4
SMILES	SIRT5 inh	ERAP1 HTS inh	CAL PDZ FP-1	S100A4 MyoIIA	CAL PDZ FP-2	DENV2 CPE rescue
COc1ccc(NC(=O)N2C[C@@H](O)COC[C@@H]3O[C@H](CC(=O)NCc4ccccc4OC)CC[C@H]32)cc1	-3	-1	nt	-25	nt	-1
COC(=O)[C@@H]1[C@@H](CO)[C@@H]2Cn3c(cccc3=O)[C@@H]2N1CC1CCOCC1	3	0	nt	88*	nt	5
O=C(Nc1ccccc1F)N[C@H]1CC[C@@H](CCNC(=O)C2CCC2)O[C@@H]1CO	0	1	nt	2	nt	-2
Cc1ccc(S(=O)(=O)N(c2nc(NC(C)C)nc(NC(C)C)n2)n2cnnc2)cc1	-1	-2	-3	-2	0	24*
C[C@H]1CN([C@@H](C)CO)C(=O)c2cccc(NC(=O)CCCCCC(=O)Nc3ccccc3N)c2O[C@@H]1CN(C)Cc1ccc(Oc2ccccc2)cc1	24*	1	nt	-10	nt	9
COc1cccc(-c2ccc([C@H]3[C@@H](CO)N4C(=O)CN(C(=O)C5CCCCC5)C[C@@H]34)cc2)c1	0	-3	nt	8	nt	-2
C[C@H]1CCCCO[C@H](CN(C)Cc2ccc(C(F)(F)F)cc2)[C@@H](C)CN([C@@H](C)CO)C(=O)c2cc(NC(=O)Nc3cccc4ccccc34)ccc2O1	nt	nt	nt	nt	nt	-18
CCN(C(=O)COC(=O)CNC(=O)c1ccccc1C)C1=CCCCC1	24*	0	1	0	nt	17
O=C1c2ccccc2/C(=C\c2ccc(Br)nc2)N1c1ccccc1	nt	-1	nt	1	nt	47*
COc1ccccc1CCNS(=O)(=O)CCNC(=O)c1ccc2c(c1)OCO2	0	-2	-4	-1	-1	40*
CC(=O)N(C)C[C@H]1Oc2cc(C#CC(C)(C)O)ccc2S(=O)(=O)N([C@@H](C)CO)C[C@H]1C	-2	0	nt	-2	nt	-4
O=C1CCC/C=C/C[C@H](CC(=O)N(CCO)Cc2ccccc2)C(=O)N[C@@H](Cc2ccccc2)CO1	nt	nt	1	-3	1	25*
O=S(=O)(N[C@H]1CC[C@@H](CCn2cc(-c3ccccn3)nn2)O[C@H]1CO)c1cccc(F)c1	0	-3	nt	-10	nt	?
COc1ccc(NC(=O)Nc2ccc3c(c2)C(=O)N([C@@H](C)CO)C[C@@H](C)[C@H](CN(C)Cc2ccc(C(F)(F)F)cc2)OCCCC[C@@H](C)O3)cc1	-11	-4	nt	5	nt	-13

Bioassay records (PubChem BioAssay)
